Reference: article PMC9835613 (Chemosphere, 2022)
Values joined by “and” are separate entries in the source; they are usually repeats but may differ in a detail not shown here. Identical values can stand only once. Marks after values point to notes of the source that are not given here.

Columns and labels:
[1] = ref Burkhard and Kuehl, 1986; cited from earlier work
[2] = tested on: zebrafish; experiment: Survival of embryos after TCDD exposure; format: in vivo, zebrafish (Danio rerio); details: TCDD-exposed groups at 72 hpf; control (DMSO) 96.4%, p = 0.49
[3] = tested on: zebrafish metabolome; experiment: Non-targeted LC-HRMS metabolomics of TCDD-exposed embryos; format: in vivo, zebrafish (Danio rerio); details: TCDD exposed vs DMSO
How it was run: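 Embryos given a 1-h exposure at 4 hpf to 50 ppt or 10 ppb test compound, or matched DMSO, pooled (40 and 7 embryos respectively) at 24, 48 and 72 hpf. LC-HRMS used HILIC (25 °C) and C18 (60 °C) columns with 2 mM ammonium acetate/acetonitrile gradients, in negative and positive ion modes.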

[4] = TCDD body burden and elimination in embryos, GC-HRMS; format: in vivo, zebrafish (Danio rerio); details: for body burden relative to the 50 ppt dose: 24 hpf; for Concentration of TCDD detected per embryo (body burden): 1 h at 4 hpf, mean; for half-life: zebrafish, whole embryo (pooled embryos), other: waterborne exposure
How it was run: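 AB zebrafish embryos, screened at 3 hpf, exposed at 4 hpf (20 per 2 mL egg water) for 1 h to 50 ppt, 1 ppb or 10 ppb test compound (DMSO stock diluted 1:1000) or paired DMSO, then raised in fresh egg water at 28.5 °C. Dechorionated at 24 hpf. Pooled embryos (7 at 1 and 10 ppb) snap-frozen at 24, 48 and 72 hpf.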

## Clc1cc2c(cc1Cl)Oc1cc(Cl)c(Cl)cc1O2 [TCDD, 2,3,7,8-tetrachlorodibenzo-p-dioxin]
[1]
  Kow: 7.02
[2]
  average survival rate: 96.3%
[3]; bile acid biosynthesis pathway
  upregulation of 3a, 7a-Dihydroxy-5b-cholestane: 1.01 fold
[3]; every 24 h
  decrease of the dihydrotestosterone peak: 6.02 fold
  downregulation of androsterone: 0.363 fold
  upregulation of pregnenolone: 0.529 fold
[3]; over time
  downregulation of L-Glutamic acid (glutamate): 0.30 fold
  downregulation of dopamine: 0.66 fold
  downregulation of gamma-aminobutyric acid (GABA): 0.32 fold
[4]; 1 ppb exposure vs 50 ppt exposure
  body burden relative to the 50 ppt dose: approximately 3 times
[4]; 1 ppb waterborne exposure, 48 HPF
  Concentration of TCDD detected per embryo (body burden): 12.7 pg/embryo
[4]; 1 ppb waterborne exposure, 72 HPF
  Concentration of TCDD detected per embryo (body burden): 4.30* pg/embryo
[4]; 10 ppb exposure vs 50 ppt exposure
  body burden relative to the 50 ppt dose: approximately 4.45 times
[4]; 10 ppb waterborne exposure, 24 HPF
  Concentration of TCDD detected per embryo (body burden): 26.6 ± 1.2 pg/embryo and 38.0 ± 4.34 pg/embryo and 38.0* pg/embryo
[4]; 10 ppb waterborne exposure, 48 HPF
  Concentration of TCDD detected per embryo (body burden): 14.7 pg/embryo
[4]; 10 ppb waterborne exposure, 72 HPF
  Concentration of TCDD detected per embryo (body burden): 9.78* pg/embryo
[4]; 50 ppt waterborne exposure, 48 HPF
  Concentration of TCDD detected per embryo (body burden): 5.27 pg/embryo
[4]; 50 ppt waterborne exposure, 72 HPF
  Concentration of TCDD detected per embryo (body burden): 0.407 pg/embryo
[4]; 1 ppb
  half-life: 32.7 h
[4]; 10 ppb
  half-life: 10.7 h
